A1 apoptosis 2 – blocks A1, raising caspase activity | caspase activation, % (no concentration beside the values) | MEF A1-2A-BIM cells, caspase-Glo luminescence, 3 h; percent of clofoctol response, DMSO zero | 24,000 tested, under 10 active | AID 2465; in the data active means caspase activation above about 5.9%
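System: mouse embryonic fibroblasts co-expressing A1 and BIM (A1-2A-BIM), primed for A1 dependence; amount: 2500 cells/well; doses: 50 nL pinned compound; schedule: cells settled overnight, compound exposure 3 h at 37 °C, 5% CO2; detection: Caspase-Glo 3/7 luminescence, 1 h at room temperature; read-out: Caspase-3/7 activation, seen as rise in luminescence signal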
T cruzi HTS – inhibitors of intracellular Trypanosoma cruzi; intracellular Trypanosoma cruzi in host cells, plate reader; 4.9% of 22,000 active; activity score (inhibition), % at 5.01 µM; in the data active means activity score above about 55%;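 further: parasites and compound incubated about four days before reading; 0% = median of neutral control wells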
INS-1E ATP HTS – INS-1E beta cell protection from cytokine death; INS-1E cytokine-induced death, ATP luminescence, 48 h; normalised: neutral wells 0, positive control 100; protection from cytokine-induced ATP loss, % at 10 µM; 0.1% of 20,000 active; AID 488910;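 active means mean replicate protection from cytokine-induced ATP loss at least 50% and at least 75% of replicates each reaching 50%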
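Assay system: INS-1E rat cells / Quantity: 8000 cells per well / Medium: RPMI without phenol red, 5% FBS / Probe or stimulus: three-cytokine cocktail (IFN-γ, TNF-α, IL-1β) / Dosing: one compound concentration, pin transfer / Timing: 48 h co-treatment, 10 min post-lysis read / Technique: CellTiter-Glo luminescence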
An asterisk follows results filed as active. Shown is part of a subset that was picked to be rich in hits.

`C[C@@H]1CN([C@H](C)CO)C(=O)c2cc(NC(=O)Nc3cccc4ccccc34)ccc2O[C@@H]1CN(C)Cc1ccc(Oc2ccccc2)cc1` gave T cruzi HTS 28.9 and INS-1E ATP HTS -19.9.
`C[C@@H]1CN([C@H](C)CO)C(=O)c2cc(NC(=O)Nc3cccc4ccccc34)ccc2O[C@H]1CN(C)Cc1ccc(-c2ccccc2)cc1` gave A1 apoptosis 2 0.4, T cruzi HTS 85.7* and INS-1E ATP HTS -11.5.
For C[C@H](CO)N1C[C@H](C)[C@H](CN(C)C)Oc2ncc(C#CCN(C)C)cc2C1=O the results were T cruzi HTS -14.8.
Screening C[C@H]1CN([C@@H](C)CO)C(=O)Cc2cc(N(C)C)ccc2O[C@@H]1CN(C)Cc1ccccc1 returned A1 apoptosis 2 0.5, T cruzi HTS 58.2* and INS-1E ATP HTS -6.5.
`C[C@@H]1CN([C@H](C)CO)C(=O)c2cc(NS(=O)(=O)c3ccccc3)ccc2O[C@H]1CN(C)Cc1ccc(C(=O)Nc2ccccc2N)cc1` gave T cruzi HTS -26.2 and INS-1E ATP HTS -22.2.
`C[C@H]1CN([C@@H](C)CO)C(=O)c2cccc(NS(=O)(=O)c3ccc(Cl)cc3)c2O[C@H]1CN(C)Cc1ccc(-c2ccccc2)cc1` gave T cruzi HTS 59.1* and INS-1E ATP HTS -36.8.
For C[C@H](CO)N1C[C@H](C)[C@@H](CN(C)Cc2ccc(-c3ccccc3)cc2)Oc2ccc(NC(=O)NC3CCCCC3)cc2CC1=O the results were A1 apoptosis 2 -0.9.
`COc1ccc(S(=O)(=O)N(C)C[C@H]2OCCCC[C@H](C)Oc3ccc(NS(=O)(=O)c4cn(C)cn4)cc3C(=O)N([C@H](C)CO)C[C@H]2C)cc1` gave A1 apoptosis 2 -0.1.
Screening C[C@H]1CN([C@@H](C)CO)C(=O)c2cccc(NC(=O)Nc3ccccc3)c2O[C@@H]1CN(C)Cc1ccc(C(=O)Nc2ccccc2N)cc1 returned A1 apoptosis 2 -0.8, T cruzi HTS 73.6* and INS-1E ATP HTS 17.2.
C[C@@H]1CN([C@@H](C)CO)C(=O)c2cccc(NC(=O)CCCCCC(=O)Nc3ccccc3N)c2O[C@@H]1CN(C)Cc1ccc(Oc2ccccc2)cc1 was read as T cruzi HTS 59.0* and INS-1E ATP HTS 13.7.
C[C@H]1CN([C@@H](C)CO)C(=O)c2cc(NS(=O)(=O)c3ccc(Cl)cc3)ccc2O[C@@H]1CN(C)Cc1ccc(Cl)c(Cl)c1 was read as A1 apoptosis 2 0.5, T cruzi HTS 46.2 and INS-1E ATP HTS -12.9.
Screening C[C@@H]1CN([C@@H](C)CO)C(=O)Cc2cc(NS(=O)(=O)c3ccc(Cl)cc3)ccc2O[C@@H]1CN(C)S(=O)(=O)c1ccccc1 returned A1 apoptosis 2 0.6, T cruzi HTS 46.9 and INS-1E ATP HTS 9.7.
`C[C@@H]1CN([C@@H](C)CO)C(=O)c2cc(N(C)C)ccc2O[C@@H]1CN(C)Cc1ccc(-c2ccccc2)cc1` gave T cruzi HTS 64.5* and INS-1E ATP HTS -15.1.
Cc1noc(C)c1S(=O)(=O)Nc1ccc2c(c1)CC(=O)N([C@@H](C)CO)C[C@H](C)[C@@H](CN(C)Cc1ccc(C(F)(F)F)cc1)O2 was read as T cruzi HTS 60.6* and INS-1E ATP HTS 0.1.
Screening C[C@@H]1CN([C@@H](C)CO)C(=O)c2cc(NC(=O)CCC(F)(F)F)ccc2O[C@@H](C)CCCCO[C@@H]1CN(C)Cc1ccccc1 returned A1 apoptosis 2 1.1.
C[C@@H]1CCCCO[C@H](CN(C)S(=O)(=O)c2ccccc2)[C@H](C)CN([C@H](C)CO)C(=O)c2cc(NS(C)(=O)=O)ccc2O1 was read as A1 apoptosis 2 -0.7.
C[C@H](CO)N1C[C@H](C)[C@H](CN(C)Cc2ccncc2)Oc2ncc(-c3cccc(C(F)(F)F)c3)cc2C1=O was read as A1 apoptosis 2 -0.4 and T cruzi HTS 45.7.
`C[C@H](CO)N1C[C@H](C)[C@@H](CN(C)Cc2ccccc2)Oc2ccc(N(C)C)cc2CC1=O` gave A1 apoptosis 2 -0.5.
`Cc1ccc(S(=O)(=O)Nc2ccc3c(c2)CC(=O)N([C@@H](C)CO)C[C@H](C)[C@@H](CN(C)Cc2ccc(Cl)c(Cl)c2)O3)cc1` gave A1 apoptosis 2 -0.9, T cruzi HTS 75.3* and INS-1E ATP HTS -54.2.
`C[C@@H]1CN([C@H](C)CO)C(=O)c2cccc(NC(=O)Nc3ccc(C(F)(F)F)cc3)c2O[C@H]1CN(C)Cc1ccc(Oc2ccccc2)cc1` gave A1 apoptosis 2 -1.3, T cruzi HTS 41.9 and INS-1E ATP HTS -4.1.
